Screening data (PubChem)
GPR7 antagonist: human neuropeptides B/W receptor 1 antagonism | GPR7-expressing cells, fluorescence antagonist assay | inhibition, % at 4.4 µM | 290,000 tested, 1.1% active | AID 1861; in the data active = inhibition above about 16%, passing the limit was not always enough;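 also: cells stimulated with the agonist NPW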
Target sequence (P48145 whole entry, looked up): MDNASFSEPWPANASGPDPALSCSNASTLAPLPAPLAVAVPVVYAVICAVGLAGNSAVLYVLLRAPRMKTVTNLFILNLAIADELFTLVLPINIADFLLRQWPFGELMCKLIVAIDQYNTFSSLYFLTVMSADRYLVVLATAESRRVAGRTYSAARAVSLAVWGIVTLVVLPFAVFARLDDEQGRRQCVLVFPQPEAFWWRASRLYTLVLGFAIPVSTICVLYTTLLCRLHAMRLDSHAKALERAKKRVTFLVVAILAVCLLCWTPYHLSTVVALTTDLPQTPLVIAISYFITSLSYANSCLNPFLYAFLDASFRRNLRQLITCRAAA
OX1R antag-1: OX1R (human) antagonism; O43613; OX1R-expressing cells, FRET antagonist read-out; inhibition, % at 6.6 µM; 330,000 tested, 1.8% active; AID 485270; in the data active = inhibition mostly above about 38%, no sharp cut-off; inactive = mostly below about 40%
Target sequence (O43613 whole entry, looked up): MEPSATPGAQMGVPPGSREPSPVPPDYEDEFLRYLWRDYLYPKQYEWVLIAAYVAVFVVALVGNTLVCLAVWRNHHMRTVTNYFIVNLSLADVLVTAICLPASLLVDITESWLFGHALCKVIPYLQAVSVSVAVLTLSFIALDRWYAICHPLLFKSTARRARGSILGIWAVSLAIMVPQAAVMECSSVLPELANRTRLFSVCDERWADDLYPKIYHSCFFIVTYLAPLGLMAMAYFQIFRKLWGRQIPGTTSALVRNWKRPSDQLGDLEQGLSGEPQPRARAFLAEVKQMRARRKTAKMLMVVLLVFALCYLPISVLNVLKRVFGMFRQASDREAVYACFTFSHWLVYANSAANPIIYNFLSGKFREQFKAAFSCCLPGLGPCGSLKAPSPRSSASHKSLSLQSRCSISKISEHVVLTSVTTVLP
GalR3 antag: antagonists of human GalR3 | 360,000 tested, 0.44% active | inhibition, % at 3 µM | O60755 | HEK293 GalR3-CNG cAMP membrane potential fluorescence; galR3 body fused to GalR1 C-terminus;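 active = inhibition above the screen-wide average plus 3 SD, cut at about 13% in these data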;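 also: forskolin and galanin both at EC90 stimulate the cells; cAMP rise reported by CNG channel membrane potential dye signal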
CHO parental Ca: signal in parental CHO cells, OX1R antagonist counter-screen; parental CHO-K1, ATP-induced calcium, Fluo-8 fluorescence; AID 463079; 330,000 tested, 0.63% active; inhibition, % at 5.6 µM;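 active = inhibition above that plate's mean sample inhibition plus 3 SD, cut at about 26% in these data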
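Assay system – parental CHO cells · Reagent – ATP stimulus · Detection – intracellular calcium via Fluo-8 no-wash fluorescent dye · Evaluation – percent inhibition of ATP-evoked calcium rise, normalized to controls · Controls – ATP wells versus no-ATP DMSO wells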
OX1R antag-2: blocks the human orexin 1 receptor; O43613; CHO/OX1R cells, Fluo-8 calcium fluorescence, orexin A; inhibition, % at 5 µM; 330,000 tested, 0.43% active; AID 434989;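 active = inhibition above its plate's threshold, mean inhibition of all tested compounds on the plate plus 3 SD, cut at about 37% in these data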
Each line names hits and unclear results; the compound was inactive in the other large screens. Sampled rows, rich in hits. Any-hit rate of the full collection: about 3.1%.

C=CC[n+]1c(/C=C/c2ccc(OC(C)=O)c(OC)c2)ccc2ccccc21	OX1R antag-1 48
COc1cccc(Cn2cccc(NC(=O)Nc3ccc(C#N)cc3)c2=O)c1	CHO parental Ca 47.3, OX1R antag-2 52.4
CCCCn1c(N)c(N(Cc2ccccc2OC)C(=O)COc2ccccc2OC)c(=O)[nH]c1=O	none (no result: GPR7 antagonist)
Cn1c(=O)c2c(n(C)c1=O)=NC1(CCCCC1)ON=2	OX1R antag-1 71
CC(OC(=O)c1cc(S(=O)(=O)N(C)c2ccccc2)ccc1Cl)C(=O)Nc1ccc2c(c1)OCCO2 (stereo not given)	OX1R antag-1 46
COCCn1c(C)cc(C(=O)CN2CCCCC2)c1C	none
CCn1cc(C(=O)O)c(=O)c2cnc(N3CCN(C(=S)Nc4ccccc4Cl)CC3)nc21	none
COc1ccc(CCNC(=O)c2ccc3c(c2)N(Cc2ccccc2)CCS3)cc1OC	OX1R antag-1 57.3
O=c1[nH]c(=O)c2nnc(N/N=C\c3ccc(O)cc3)nc2[nH]1	OX1R antag-1 62.1
Nc1nc2c(ncn2[C@@H]2O[C@H](C(=O)NCCCN3CCCC3=O)[C@@H](O)[C@H]2O)c(=O)[nH]1	none (no result: GPR7 antagonist, OX1R antag-1, CHO parental Ca, OX1R antag-2)
CCCCCCCCC(=O)NNC(=O)c1c(O)c2ccccc2n(CCC)c1=O	CHO parental Ca 33.6
CN(C)C(/C=C/Nc1cccc([N+](=O)[O-])c1)=C(C#N)C#N	OX1R antag-1 50.5
O=[N+]([O-])c1cc(Br)c(O)c(/C=N/Nc2nnnn2-c2cccc3ccccc23)c1	OX1R antag-1 45
Cc1ccc(Br)cc1S(=O)(=O)N1CCN(c2ccccc2)CC1	CHO parental Ca 36
Cn1ccnc1C(O)c1ccccc1 (stereo not given)	none
COC(=O)c1sc(NC(=O)c2ccc(Cn3cc(Cl)cn3)o2)c(C#N)c1C	OX1R antag-1 72
Cc1ccc(S(=O)(=O)N2[C@@H](c3ccccc3)C(C(=O)O)=CC[C@H]2c2ccc(Cl)c(Cl)c2)cc1	OX1R antag-1 55 (no result: GPR7 antagonist)
Cn1nnnc1SCCNCc1ccccc1OCc1ccc(Cl)cc1	none
COc1ccc(C(=O)C(CCC(CNC(C)(C)C)C(=O)c2ccc(OC)cc2)CNC(C)(C)C)cc1 (stereo not given)	GPR7 antagonist 79
CCn1c(C)nc2cc(C(=O)OC(C(F)(F)C(F)F)C(F)(F)C(F)F)ccc21	OX1R antag-2 66
CCCCOC(=O)c1[nH]c2c(c1C)C(=O)CC(c1cc(OC)c(OC)c(OC)c1)C2 (stereo not given)	CHO parental Ca 62
CC(C)(C)OC(=O)C[C@@H]1C/C=C\C[C@H](CC(=O)N(CCO)Cc2ccccc2)C(=O)NC[C@@H](c2ccccc2)OC1=O	OX1R antag-1 53.9 (no result: GPR7 antagonist)
C/C(CC(C)(C)C1CCCCC1)=N\NC(N)=S	GPR7 antagonist 37
COCC(C)N=C1SCCN1Cc1ccccc1 (stereo not given)	none
O=C(CN1C(=O)COc2ccc(S(=O)(=O)N3CCOCC3)cc21)Nc1cccc(Cl)c1	none
CCn1c2ccccc2c2cc(/C=N/NC(=O)c3ccccc3C)ccc21	none
CCOC(=O)CSc1nc(N2CCOCC2)c2c(c1C#N)CC(C)(C)N(C)C2	OX1R antag-1 46
COc1ccc(C2CCN(CC(=O)N(C)C)CC2O)cc1 (stereo not given)	none
CCOc1cc(Br)c(C(C)NC(=O)c2cccnc2)cc1OCC (stereo not given)	none (no result: GPR7 antagonist)
COc1ccc(NC(=O)CSc2nnc(-c3ccccc3)n2Cc2ccco2)cc1OC	OX1R antag-1 37.9
C=CCN=C1NC(c2cccc(Cl)c2)C(C(=O)OC)=C(C)N1Cc1cccc(C(F)(F)F)c1 (stereo not given)	none (no result: GPR7 antagonist, OX1R antag-1, CHO parental Ca, OX1R antag-2)
O=C(CNC(=O)c1ccccc1)N/N=C/c1ccc([N+](=O)[O-])s1	OX1R antag-1 47
CCN(C(=O)COc1cc(=O)n(CC)c2ccccc12)c1cccc(Cl)c1	OX1R antag-1 47.3
N#Cc1cc([N+](=O)[O-])ccc1NC(=O)CSc1n[nH]c(=O)n1C1CC1	OX1R antag-1 33.1 (no result: GPR7 antagonist)
Cn1c(O)c(N=NC(=O)CNC(=O)c2ccccc2)c2ccccc21	OX1R antag-1 48.5
CC(=O)Nc1ccc(NC2=CC(=O)c3ccccc3C2=O)cc1	none
CCCCN(C(=O)c1ccc([N+](=O)[O-])o1)c1c(N)n(CCCC)c(=O)[nH]c1=O	OX1R antag-1 62 (no result: GPR7 antagonist)
O=C(NC1CCCCC1)C1CCCN1S(=O)(=O)c1ccc(F)cc1 (stereo not given)	none
CC(C)CC(=O)Nc1ccc(C(=O)COC(=O)C2=COCCO2)cc1	none (no result: GPR7 antagonist)
CC1(C(=O)N2CC3(CC(c4cccc([N+](=O)[O-])c4)=NO3)C[C@H]2C(=O)NCC(N)=O)CC1 (stereo not given in full)	OX1R antag-1 48
Cn1c(CNC(=O)Nc2cccc(Cl)c2)nnc1SCc1ccccc1	none
O=C(COC(=O)/C=C/c1ccc(C(F)(F)F)cc1)NC(=O)NCc1ccco1	none (no result: GPR7 antagonist)
CN(C)c1ccc(C(=O)Nc2nc3c(s2)CCCC3)cc1	OX1R antag-1 52.0
CCN(CC)C(=O)[C@H]1CC(CC(=O)NCc2ccco2)C(=O)N2CCc3c([nH]c4ccc(OC)cc34)[C@]12C (stereo not given in full)	none (no result: GPR7 antagonist)
O=C(CSc1cccc[n+]1[O-])Nc1cc(Cl)ccc1[N+](=O)[O-]	OX1R antag-1 38 (no result: GPR7 antagonist)
CCN(CC)S(=O)(=O)c1ccc2oc(SCC(=O)NC3CC3)nc2c1	none
O=C(O)c1ccc(Sc2nnnn2-c2ccccc2)c([N+](=O)[O-])c1	none
O=C1Nc2ccc3sc4ccccc4c3c2C1=O	OX1R antag-1 64.9
CC(C)CN1C(=O)C(=O)N(CC(=O)N(C)CC(=O)Nc2ccc(F)cc2)C1=O	none (no result: GPR7 antagonist)
COc1cc(C2NC(=S)NC(c3ccccc3)=C2C(C)=O)cc(Cl)c1OCC(=O)O (stereo not given)	none
COC(=O)[C@]12C[C@H](CC(=O)NCCc3ccccc3OC)C(=O)N(Cc3ccc4c(c3)OCO4)C1=C[C@H](COCc1ccccc1)O[C@@H]2C	none (no result: GPR7 antagonist, OX1R antag-1, CHO parental Ca, OX1R antag-2)
CCC/C(O)=C1\C(=O)CC(C)(C)CC1=Nc1ccc(OC)cc1OC	GPR7 antagonist 16
Cc1c(=O)n(OCc2cccc(F)c2)c2ccccc2[n+]1[O-]	OX1R antag-1 42
O=C1NC(c2cccc(C(F)(F)F)c2)c2c(-c3ccccc3)n[nH]c21 (stereo not given)	none (no result: GPR7 antagonist, OX1R antag-1, CHO parental Ca, OX1R antag-2)
CC(C)Cn1c(N)c(C(=O)COC(=O)c2cc(F)cc(F)c2)c(=O)n(C)c1=O	GPR7 antagonist 18
CN(C1CCCCC1)S(=O)(=O)CCNC(=O)c1ccccc1	none (no result: GPR7 antagonist)
CCCCc1nc(NCCO)c(C#N)c2c1CCCC2	CHO parental Ca 50.1
CCN(CC(=O)Nc1ccccc1C(F)(F)F)C(=O)CN1C(=O)NC(C)(c2ccc3ccccc3c2)C1=O (stereo not given)	none (no result: GPR7 antagonist, OX1R antag-1, CHO parental Ca, OX1R antag-2)
Cc1ccc(NC(=O)CN(C)C(=O)c2ccc(S(=O)(=O)N(C)c3ccccc3)cc2)cc1	none
CC(=O)Nc1c(Cl)cc2c(c1Cl)Cc1cc(C#N)ccc1-2	none (no result: GPR7 antagonist, OX1R antag-1, CHO parental Ca, OX1R antag-2)
Cc1cccc(NC(=O)c2cccc(S(=O)(=O)N3CCc4ccccc4C3)c2)n1	none (no result: GPR7 antagonist)
CN(Cc1ccccc1)C(=O)CSc1nc2ccccc2c(=O)n1Cc1ccco1	OX1R antag-1 34.1
O=C(CSc1nc2ccccc2c(=O)n1CCCN1CCOCC1)Nc1ccc(F)c(Cl)c1	none (no result: GPR7 antagonist)
CCn1c(=O)cc(OCC(=O)O)c2ccccc21	none
Cc1[nH]c(=O)[nH]c(=S)c1C(=O)Nc1ccc(Cl)c(Cl)c1	none (no result: GPR7 antagonist)
COc1ccc(Cc2n[nH]c(=S)n2N)cc1OC	none
COc1ccc(Cl)cc1NC(=O)CN(C)C(=O)CCc1nc2ccccc2c(=O)[nH]1	none (no result: GPR7 antagonist)
